# Experiments:
# [1] = Mutagenic activity in Salmonella typhimurium TA97a assessed as increase in number of revertants at 0.002 ug/plate by Ames test absence of S9 fraction (Rvb=146+/- 8); format: toxicity; settings: salmonella enterica subsp. enterica serovar typhimurium
# Procedure, shortened: (§1)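 Microsuspension Ames test, with and without rat liver S9 mix. The S9 is from male Sprague-Dawley rats given Aroclor 1254 (26 mg/mL protein); the final mix is 4% S9, 10 mM G6P and 8 mM NADP. Triplicate plates are incubated 48 h at 37 °C and colonies counted automatically. Values are mean ± SD revertants per plate, tested against spontaneous revertants (Rvb) by Dunnett test.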
# [2] = Mutagenic activity in Salmonella Typhimurium TA102 assessed as increase in number of revertants at 80 ug/plate by Ames test absence of S9 fraction (Rvb=290+/-10); format: toxicity; settings: salmonella enterica subsp. enterica serovar typhimurium; procedure, shortened: as §1
# [3] = Mutagenic activity in Salmonella Typhimurium TA97a assessed as increase in number of revertants at 40 ug/plate by Ames test absence of S9 fraction (Rvb=146+/- 8); format: toxicity; settings: salmonella enterica subsp. enterica serovar typhimurium; procedure, shortened: as §1
# [4] = Mutagenic activity in Salmonella typhimurium TA97a assessed as increase in number of revertants at 60 ug/plate by Ames test presence of S9 fraction (Rvb=154+/-18); format: toxicity; settings: salmonella enterica subsp. enterica serovar typhimurium; procedure, shortened: as §1
# [5] = Mutagenic activity in Salmonella typhimurium TA98 assessed as increase in number of revertants at 60 ug/plate by Ames test absence of S9 fraction (Rvb=22+/- 4); format: toxicity; settings: salmonella enterica subsp. enterica serovar typhimurium; procedure, shortened: as §1
# [6] = Mutagenic activity in Salmonella Typhimurium TA102 assessed as increase in number of revertants at 40 ug/plate by Ames test presence of S9 fraction (Rvb=369+/-34); format: toxicity; settings: salmonella enterica subsp. enterica serovar typhimurium; procedure, shortened: as §1
# [7] = Mutagenic activity in Salmonella Typhimurium TA97a assessed as increase in number of revertants at 100 ug/plate by Ames test presence of S9 fraction (Rvb=154+/-18); format: toxicity; settings: salmonella enterica subsp. enterica serovar typhimurium; procedure, shortened: as §1
# [8] = Mutagenic activity in Salmonella Typhimurium TA98 assessed as increase in number of revertants at 80 ug/plate by Ames test presence of S9 fraction (Rvb=34+/- 4); format: toxicity; settings: salmonella enterica subsp. enterica serovar typhimurium; procedure, shortened: as §1
# [9] = Mutagenic activity in Salmonella typhimurium TA100 assessed as increase in number of revertants at 60 ug/plate by Ames test absence of S9 fraction (Rvb=108+/-5); format: toxicity; settings: salmonella enterica subsp. enterica serovar typhimurium; procedure, shortened: as §1
# [10] = Mutagenic activity in Salmonella typhimurium TA98 assessed as increase in number of revertants at 40 ug/plate by Ames test presence of S9 fraction (Rvb=34+/- 4); format: toxicity; settings: salmonella enterica subsp. enterica serovar typhimurium; procedure, shortened: as §1
# [11] = Mutagenic activity in Salmonella typhimurium TA102 assessed as increase in number of revertants at 80 ug/plate by Ames test presence of S9 fraction (Rvb=369+/-34); format: toxicity; settings: salmonella enterica subsp. enterica serovar typhimurium; procedure, shortened: as §1
# [12] = Mutagenic activity in Salmonella typhimurium TA100 assessed as increase in number of revertants at 40 ug/plate by Ames test presence of S9 fraction (Rvb=124+/-13); format: toxicity; settings: salmonella enterica subsp. enterica serovar typhimurium; procedure, shortened: as §1
# [13] = Mutagenic activity in Salmonella Typhimurium TA102 assessed as increase in number of revertants at 100 ug/plate by Ames test presence of S9 fraction (Rvb=369+/-34); format: toxicity; settings: salmonella enterica subsp. enterica serovar typhimurium; procedure, shortened: as §1
# [14] = Mutagenic activity in Salmonella typhimurium TA97a assessed as increase in number of revertants at 80 ug/plate by Ames test presence of S9 fraction (Rvb=154+/-18); format: toxicity; settings: salmonella enterica subsp. enterica serovar typhimurium; procedure, shortened: as §1
# [15] = Mutagenic activity in Salmonella Typhimurium TA97a assessed as increase in number of revertants at 40 ug/plate by Ames test presence of S9 fraction (Rvb=154+/-18); format: toxicity; settings: salmonella enterica subsp. enterica serovar typhimurium; procedure, shortened: as §1
# [16] = Mutagenic activity in Salmonella Typhimurium TA102 assessed as increase in number of revertants at 60 ug/plate by Ames test presence of S9 fraction (Rvb=369+/-34); format: toxicity; settings: salmonella enterica subsp. enterica serovar typhimurium; procedure, shortened: as §1
# [17] = Mutagenic activity in Salmonella Typhimurium TA97a assessed as increase in number of revertants at 100 ug/plate by Ames test absence of S9 fraction (Rvb=146+/- 8); format: toxicity; settings: salmonella enterica subsp. enterica serovar typhimurium; procedure, shortened: as §1
# [18] = Mutagenic activity in Salmonella typhimurium TA97a assessed as increase in number of revertants at 60 ug/plate by Ames test absence of S9 fraction (Rvb=146+/- 8); format: toxicity; settings: salmonella enterica subsp. enterica serovar typhimurium; procedure, shortened: as §1
# [19] = Mutagenic activity in Salmonella typhimurium TA98 assessed as increase in number of revertants at 60 ug/plate by Ames test presence of S9 fraction (Rvb=34+/- 4); format: toxicity; settings: salmonella enterica subsp. enterica serovar typhimurium; procedure, shortened: as §1
# [20] = Mutagenic activity in Salmonella Typhimurium TA98 assessed as increase in number of revertants at 100 ug/plate by Ames test presence of S9 fraction (Rvb=34+/- 4); format: toxicity; settings: salmonella enterica subsp. enterica serovar typhimurium; procedure, shortened: as §1
# [21] = Mutagenic activity in Salmonella Typhimurium TA102 assessed as increase in number of revertants at 40 ug/plate by Ames test absence of S9 fraction (Rvb=290+/-10); format: toxicity; settings: salmonella enterica subsp. enterica serovar typhimurium; procedure, shortened: as §1
# [22] = Mutagenic activity in Salmonella Typhimurium TA102 assessed as increase in number of revertants at 60 ug/plate by Ames test absence of S9 fraction (Rvb=290+/-10); format: toxicity; settings: salmonella enterica subsp. enterica serovar typhimurium; procedure, shortened: as §1
# [23] = Mutagenic activity in Salmonella Typhimurium TA98 assessed as increase in number of revertants at 100 ug/plate by Ames test absence of S9 fraction (Rvb=22+/- 4); format: toxicity; settings: salmonella enterica subsp. enterica serovar typhimurium; procedure, shortened: as §1
# [24] = Mutagenic activity in Salmonella Typhimurium TA100 assessed as increase in number of revertants at 60 ug/plate by Ames test presence of S9 fraction (Rvb=124+/-13); format: toxicity; settings: salmonella enterica subsp. enterica serovar typhimurium; procedure, shortened: as §1
# [25] = Mutagenic activity in Salmonella Typhimurium TA100 assessed as increase in number of revertants at 100 ug/plate by Ames test absence of S9 fraction (Rvb=108+/-5); settings: salmonella enterica subsp. enterica serovar typhimurium
# [26] = Mutagenic activity in Salmonella typhimurium TA100 assessed as increase in number of revertants at 100 ug/plate by Ames test presence of S9 fraction (Rvb=124+/-13); format: toxicity; settings: salmonella enterica subsp. enterica serovar typhimurium; procedure, shortened: as §1
# [27] = Cytotoxicity activity against CHO cells assessed as cell viability after 2 hrs by WST1 test; format: cell-based, Cricetulus griseus; settings: chinese hamster, read-out: Activity
# Procedure, shortened: (§2)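 CHO-K1 cells in McCoy's 5A with 10% fetal calf serum are seeded and incubated overnight at 37 °C, 5% CO2. A range of compound concentrations is added in triplicate cultures (final DMSO below 0.2%) for 2 or 24 h. Cells are washed three times in PBS, then given 10% WST1 in medium for 30 min. Viability is read as absorbance at 450 nm.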
# [28] = Mutagenic activity in Salmonella Typhimurium TA100 assessed as increase in number of revertants at 40 ug/plate by Ames test absence of S9 fraction (Rvb=108+/-5); format: toxicity; settings: salmonella enterica subsp. enterica serovar typhimurium; procedure, shortened: as §1
# [29] = Mutagenic activity in Salmonella Typhimurium TA102 assessed as increase in number of revertants at 100 ug/plate by Ames test absence of S9 fraction (Rvb=290+/-10); format: toxicity; settings: salmonella enterica subsp. enterica serovar typhimurium; procedure, shortened: as §1
# [30] = Mutagenic activity in Salmonella Typhimurium TA97a assessed as increase in number of revertants at 80 ug/plate by Ames test absence of S9 fraction (Rvb=146+/- 8); format: toxicity; settings: salmonella enterica subsp. enterica serovar typhimurium; procedure, shortened: as §1
# [31] = Mutagenic activity in Salmonella Typhimurium TA98 assessed as increase in number of revertants at 80 ug/plate by Ames test absence of S9 fraction (Rvb=22+/- 4); format: toxicity; settings: salmonella enterica subsp. enterica serovar typhimurium; procedure, shortened: as §1
# [32] = Mutagenic activity in Salmonella typhimurium TA98 assessed as increase in number of revertants at 40 ug/plate by Ames test absence of S9 fraction (Rvb=22+/- 4); format: toxicity; settings: salmonella enterica subsp. enterica serovar typhimurium; procedure, shortened: as §1
# CHO = assay: Cytotoxicity activity against CHO cells assessed as cell viability after 24 hrs by WST1 test; format: cell-based, Cricetulus griseus; settings: chinese hamster; procedure, shortened: as §2
# [33] = Mutagenic activity in Salmonella typhimurium TA100 assessed as increase in number of revertants at 80 ug/plate by Ames test absence of S9 fraction (Rvb=108+/-5); format: toxicity; settings: salmonella enterica subsp. enterica serovar typhimurium; procedure, shortened: as §1
# [34] = Mutagenic activity in Salmonella Typhimurium TA100 assessed as increase in number of revertants at 80 ug/plate by Ames test presence of S9 fraction (Rvb=124+/-13); format: toxicity; settings: salmonella enterica subsp. enterica serovar typhimurium; procedure, shortened: as §1
compound,measurement,setting,value
COc1ccc2nc3cc(Cl)ccc3c(NCCCNCCCl)c2c1,Activity,[1],1287
C=C[C@@H]1C2=CCOC(=O)C2=CO[C@H]1O[C@@H]1O[C@H](CO)[C@@H](O)[C@H](O)[C@H]1O [GENTIOPICROSIDE],Activity,[2],395
same,Activity,[3],188
same,Activity,[4],186
same,Activity,[5],22
same,Activity,[6],376
same,Activity,[7],173
same,Activity,[8],28
same,Activity,[9],135
same,Activity,[10],32
same,Activity,[11],413
same,Activity,[12],119
same,Activity,[13],385
same,Activity,[14],178
same,Activity,[15],274
same,Activity,[16],385
same,Activity,[17],180
same,Activity,[18],174
same,Activity,[19],29
same,Activity,[20],31
same,Activity,[21],368
same,Activity,[22],378
same,Activity,[23],26
same,Activity,[24],116
same,Activity,[25],136
same,Activity,[26],138
same,viability at 2 h,[27],95%
same,Activity,[28],117
same,Activity,[29],392
same,Activity,[30],180
same,Activity,[31],26
same,Activity,[32],19
same,Activity,CHO,Non-toxic
same,Activity,[33],138
same,Activity,[34],140

# Reference: ChEMBL document CHEMBL1154886, “DNA-damaging, mutagenic, and clastogenic activities of gentiopicroside isolated from Cephalaria kotschyi roots” (J Nat Prod, 2010)
